High-throughput results: PubChem, Johns Hopkins Ion Channel Center
In the library only some 2.3% were active in any assay of this set; here they are far more common.
TRPC6 inh: mouse TRPC6 channel inhibitors, primary screen, cell-based, HEK293, membrane potential dye | Short transient receptor potential channel 6 (Mus musculus), Q61143 | ACh-evoked depolarization; stronger effect = lower value | B-score at 10 µM | actives 1.1% (n = 310,000) | AID 2553, 2010;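 active = B-score under library mean minus 3 SD, initial fluorescence not abnormally high, positive integrated signal ratio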;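 also: B-score derived from integrated fluorescence ratio over the kinetic read; more negative B-score means stronger inhibition of depolarization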
Target sequence (Q61143 whole entry, looked up): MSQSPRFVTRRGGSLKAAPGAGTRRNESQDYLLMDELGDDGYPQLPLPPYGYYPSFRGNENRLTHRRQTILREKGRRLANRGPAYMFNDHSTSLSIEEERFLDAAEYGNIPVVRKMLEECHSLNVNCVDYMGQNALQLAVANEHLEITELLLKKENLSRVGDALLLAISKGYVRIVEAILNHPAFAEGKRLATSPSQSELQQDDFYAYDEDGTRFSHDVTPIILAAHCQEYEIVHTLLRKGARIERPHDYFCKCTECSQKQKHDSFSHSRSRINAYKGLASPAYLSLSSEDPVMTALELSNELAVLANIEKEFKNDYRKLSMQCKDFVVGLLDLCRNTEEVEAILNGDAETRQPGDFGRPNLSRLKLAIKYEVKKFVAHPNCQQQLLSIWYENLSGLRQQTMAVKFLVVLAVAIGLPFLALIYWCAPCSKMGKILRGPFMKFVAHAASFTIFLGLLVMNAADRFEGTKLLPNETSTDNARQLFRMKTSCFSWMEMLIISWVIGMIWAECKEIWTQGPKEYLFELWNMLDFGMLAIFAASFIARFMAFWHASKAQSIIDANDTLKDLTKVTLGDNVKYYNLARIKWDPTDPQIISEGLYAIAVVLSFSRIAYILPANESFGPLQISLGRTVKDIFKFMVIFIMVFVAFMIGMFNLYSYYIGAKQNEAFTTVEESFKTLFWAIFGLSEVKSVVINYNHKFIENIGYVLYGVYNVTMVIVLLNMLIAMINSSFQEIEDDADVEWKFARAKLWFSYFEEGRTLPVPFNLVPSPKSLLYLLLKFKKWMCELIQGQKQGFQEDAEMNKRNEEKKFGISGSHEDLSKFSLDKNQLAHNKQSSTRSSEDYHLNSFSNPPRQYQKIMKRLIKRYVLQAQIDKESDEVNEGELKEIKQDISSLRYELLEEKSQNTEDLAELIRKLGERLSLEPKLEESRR
TRPC6 activator: mouse TRPC6 channel activators, primary screen, cell-based, HEK293, membrane potential dye; Short transient receptor potential channel 6 (Mus musculus), Q61143; HEK293-TRPC6 membrane potential dye fluorescence; stronger effect = higher value; B-score at 10 µM; actives 0.13% (n = 310,000); AID 2550, 2010;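 active = B-score of the integrated fluorescence ratio above library mean plus 3 SD, and starting fluorescence ratio within library mean plus 5 SD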;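 also: higher score means more depolarization so channel activation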
TRPC4 block: inhibitors of mouse TRPC4 channel, primary screen, Fluo4 calcium, HEK293 TRPC4beta/mu-opioid cells. DAMGO-evoked Fluo4 calcium flux; stronger effect = lower value. B-score at 10 µM. actives 0.39% (n = 300,000);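 active = B-score over 3 SD under the library average, no early fluorescence shift, positive overall ratio signal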
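System: stable TRPC4beta/mu-opioid receptor HEK293 cells; Dosing: single-point compound dosing; Measured by: Fluo4 Ca2+ flux fluorescence; Read-out basis: per-well B score of integrated baseline-normalized Fluo4 ratio.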
TRPC4 act: activators of mouse TRPC4 channel, primary screen, Fluo4 calcium, HEK293 TRPC4beta/mu-opioid cells. Short transient receptor potential channel 4 (Mus musculus), Q9QUQ5. Fluo4 calcium fluorescence; stronger effect = higher value. B-score at 10 µM. actives 0.49% (n = 310,000);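 active = B-score above 5 SD of library B-scores, and initial fluorescence ratio not above library mean plus 5 SD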;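 also: positive B-score marks a calcium rise read as TRPC4 activation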
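System: HEK293 cells stably co-expressing mouse TRPC4beta and mu-opioid receptor; Schedule: Fluo4 dye loading 45 min at room temperature, 110 s recording; Detection: Fluo4 fluorescence, kinetic; Evaluation: B-scored integrated calcium fluorescence ratio; Controls: buffer (low) and maximal DAMGO (high).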
TRPC4 potent: positive allosteric modulators of TRPC4, primary screen, cell-based, mouse TRPC4beta, HEK293 mu-opioid, Fluo-4 calcium | DAMGO EC20, Fluo-4 Ca2+ flux; stronger effect = higher value | B-score at 10 µM | actives 0.42% (n = 310,000);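 active = B-score of calcium response area above 5 SD of library B-scores, with initial fluorescence ratio within 5 SD of library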
TRPC4 spec 2: second selectivity test of TRPC6 inhibitors: effect on mouse TRPC4; inhibition, % at 10 µM; HEK293 TRPC4/MOR, membrane potential dye fluorescence; channel activated by saturating DAMGO dose; shares compounds with TRPC6 inh; actives 42% (n = 920);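 active = compounds whose fluorescence signal differed from control wells by over 3 SD, either direction, in both duplicate plates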
TRPC4 spec: mouse TRPC4 modulation by TRPC6 hits, confirmation, selectivity assay for TRPC6 inhibitor project, cell-based, HEK293 TRPC4/mu-opioid, membrane potential dye | shares compounds with TRPC6 inh | membrane potential fluorescence | activity change, negative = inhibition, % at 10 µM | actives 61% (n = 920) | AID 2777, 2010;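 active = rise or fall in signal beyond 3 SD of buffer-only wells in both replicate plates, either sign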;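 also: integrated kinetic ratio of fluorescence range over baseline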
HEK293 MPD ctr 2-1: nonspecific membrane potential effects, parental HEK293, confirmation, counter-screen for TRPC6 inhibitor project, cell-based, second counter screen. parental HEK293 membrane potential dye fluorescence; maximal acetylcholine challenge after compound addition. shares compounds with TRPC6 inh. actives 31% (n = 920). AID 2779, 2010. signal change vs control, % at 10 µM;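 active = membrane potential signal moving either way by over 3 SD of the maximum-effect control, in both duplicate plates, meaning non-specific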
HEK293 MPD ctr-1: membrane potential modulation in parental HEK293, confirmation, counter-screen for TRPC6 inhibitor project, cell-based; shares compounds with TRPC6 inh; parental HEK293 membrane potential dye fluorescence; membrane potential signal change, % at 10 µM; actives 60% (n = 920);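 active = membrane potential signal shifting up or down by more than 3 SD of buffer-only wells, on both duplicate plates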
HEK293 MPD ctr-2: parental HEK293 membrane potential modulation, confirmation, counter-screen for TRPC6 modulator project, cell-based; shares compounds with TRPC6 inh; membrane potential dye fluorescence; membrane potential signal change, % at 10 µM; actives 51% (n = 2,400);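 active = membrane potential signal moves up or down beyond 5 SD from buffer-only wells, on both duplicate plates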
HEK293 MPD ctr 2-2: parental HEK293 nonspecific activity of TRPC6 modulators, second screen; inhibition, % at 10 µM; shares compounds with TRPC6 inh; membrane potential dye fluorescence; after compound, maximal acetylcholine stimulation; actives 14% (n = 2,400);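 active = membrane potential signal drops by more than 5 SD from the mean control signal, in both duplicate plates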
TRPC4/MOR mod: TRPC4 modulation by TRPC6 hit compounds, confirmation, selectivity assay for TRPC6 modulator project, cell-based, HEK293 TRPC4/mu-opioid, membrane potential dye, mouse; shares compounds with TRPC6 inh; membrane potential fluorescence; percent change from control (negative = decrease, positive = increase), % at 10 µM; actives 69% (n = 2,400); AID 488927, 2010;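 active = membrane potential signal moved up or down beyond 5 SD of buffer control wells, in both duplicate plates, actives on both sides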
TRPC4/MOR inh 2: mouse TRPC4 off-target activity of TRPC6 modulators, second screen; actives 55% (n = 2,400); HEK293 TRPC4/mu-opioid, membrane potential dye fluorescence; stimulated with maximal-effect DAMGO; shares compounds with TRPC6 inh; inhibition, % at 10 µM; AID 488928;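 active = drop in membrane potential signal beyond 5 SD of the control wells in both duplicate plates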;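 also: TRPC4 counter screen for TRPC6 hits run under conditions tuned for TRPC6 not TRPC4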
TRPC6 inh conf: mouse TRPC6 channel inhibitors, confirmation, HEK293 cells, membrane potential dye, duplicate. actives 43% (n = 3,300). ACh-evoked depolarization. shares compounds with TRPC6 inh. inhibition, % at 10 µM;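 active = fluorescence ratio falls more than 5 SD below the full-stimulation control mean, in both duplicate runs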;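 also: integrated fluorescence ratio of peak minus minimum over baseline after agonist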
TRPC6 act confirm: mouse TRPC6 channel activators, confirmation, HEK293 cells, membrane potential dye, duplicate; actives 11% (n = 2,800); activation, % at 10 µM; shares compounds with TRPC6 inh; HEK293-TRPC6 membrane potential dye fluorescence, FDSS;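 active = ratio signal rise beyond 5 SD above unstimulated control wells' mean, seen in both duplicate runs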
Large screens that a line does not name were inactive (follow-up assays come after a bar, where shown).

CC1=NN(C(C#N)c2ccccc2C)C(C)(C)C1 (configuration not stated)	none
CCc1ccc(O)c(CNCCNCc2cc(CC)ccc2O)c1	none
CCOc1cccc2sc(N(CCCN(C)C)C(=O)c3ccc(S(=O)(=O)N(C)CC4CCCO4)cc3)nc12 (configuration not stated)	TRPC6 inh -7.4 | TRPC4 spec 2 48% | TRPC4 spec -14% | HEK293 MPD ctr 2-1 inactive | HEK293 MPD ctr-1 inactive | TRPC6 inh conf inactive | TRPC6 act confirm inactive
O=C1c2ccccc2-c2onc3c(N4CCN(CCO)CC4)cc(N4CCN(C(=O)c5ccco5)CC4)c1c23	TRPC6 inh -7 | TRPC4 spec 2 inactive | TRPC4 spec -46.6% | HEK293 MPD ctr 2-1 inactive | HEK293 MPD ctr-1 -608.5% | TRPC6 inh conf inactive | TRPC6 act confirm inactive
CC(C)(C)N(Cc1ccccc1)C(=O)c1ccc(Cl)cc1[N+](=O)[O-]	TRPC6 inh -6.48 | HEK293 MPD ctr-2 inactive | HEK293 MPD ctr 2-2 inactive | TRPC4/MOR mod inactive | TRPC4/MOR inh 2 inactive | TRPC6 inh conf inactive | TRPC6 act confirm inactive
COc1ccc(CCn2nc(C)c([N+](=O)[O-])c2C)cc1	TRPC6 inh -5.2 | HEK293 MPD ctr-2 inactive | HEK293 MPD ctr 2-2 inactive | TRPC4/MOR mod 20% | TRPC4/MOR inh 2 inactive | TRPC6 inh conf inactive
Cc1ccc(C(=O)NC(=S)NCc2ccco2)cc1	none
Cc1ccc(Nc2nc(N)c3ccccc3n2)cc1Cl	TRPC6 inh -6.5 | HEK293 MPD ctr-2 -127.5% | HEK293 MPD ctr 2-2 83.0% | TRPC4/MOR mod -35.0% | TRPC4/MOR inh 2 79.0% | TRPC6 inh conf 75.0% | TRPC6 act confirm inactive
Cc1ccc(S(=O)(=O)N2CCN(C(=O)c3ccccc3)CC2)cc1	TRPC6 inh -12.4, TRPC6 activator 14.7 | HEK293 MPD ctr-2 inactive | HEK293 MPD ctr 2-2 inactive | TRPC4/MOR mod inactive | TRPC4/MOR inh 2 inactive | TRPC6 inh conf 66.0% | TRPC6 act confirm 98.0%
CC(=Nc1ccccc1)c1sc2ccccc2c1O	TRPC6 activator 12.7 | HEK293 MPD ctr-2 395.0% | HEK293 MPD ctr 2-2 inactive | TRPC4/MOR mod 56.0% | TRPC4/MOR inh 2 inactive | TRPC6 inh conf inactive | TRPC6 act confirm 115.5%
CCCn1c2ccccc2c2cnn(CC(=O)NCCCN3CCN(c4ccccc4)CC3)c(=O)c21	TRPC6 inh -5.3 | HEK293 MPD ctr-2 134% | HEK293 MPD ctr 2-2 inactive | TRPC4/MOR mod 8.0% | TRPC4/MOR inh 2 74% | TRPC6 inh conf inactive
COc1ccc(OC)c(NC(=O)CC2C(=O)NCCN2C(=O)Nc2cccc(Cl)c2)c1 (configuration not stated)	TRPC6 inh -5.9 | HEK293 MPD ctr-2 inactive | HEK293 MPD ctr 2-2 inactive | TRPC4/MOR mod -14% | TRPC4/MOR inh 2 29% | TRPC6 inh conf inactive | TRPC6 act confirm inactive
CC(C)C(O)(C#CCN1CCCCC1)c1ccccc1 (configuration not stated)	TRPC6 inh -6.6 | TRPC4 spec 2 inactive | TRPC4 spec 4.9% | HEK293 MPD ctr 2-1 -61% | HEK293 MPD ctr-1 7.8% | TRPC6 inh conf 71%
O=C(CN1CCN(c2ncccn2)CC1)N1CCCC1	TRPC6 inh -5.33 | HEK293 MPD ctr-2 inactive | HEK293 MPD ctr 2-2 inactive | TRPC4/MOR mod inactive | TRPC4/MOR inh 2 inactive | TRPC6 inh conf inactive | TRPC6 act confirm inactive
CCCC1CCc2c(c3ccccc3[nH]c2=O)O1 (configuration not stated)	none
CN1CCN(c2nc(Nc3ccc(F)cc3)nc(Nc3ccc(F)cc3)n2)CC1	none
Cc1cc(OCCN2CCOCC2)nc2ccccc12	none
Cc1cc(/C=C2\SC(=S)NC2=O)c(C)[nH]1	TRPC6 inh -6.4, TRPC6 activator 26.9 | HEK293 MPD ctr-2 782.5% | HEK293 MPD ctr 2-2 active | TRPC4/MOR mod 107.0% | TRPC4/MOR inh 2 41.5% | TRPC6 inh conf inactive | TRPC6 act confirm 164.0%
COc1ccc(-c2cn3c(C)c(C(=O)NCc4ccc5c(c4)OCO5)sc3n2)cc1	none
O=C(CNCc1ccccc1)NC1C2CC3CC(C2)CC1C3 (configuration not stated)	TRPC6 inh -5.76 | HEK293 MPD ctr-2 inactive | HEK293 MPD ctr 2-2 inactive | TRPC4/MOR mod 9.0% | TRPC4/MOR inh 2 35.5% | TRPC6 inh conf 60.0%
O=C1S/C(=C/c2ccc(N3CCOCC3)o2)C(=O)N1Cc1c(F)cccc1Cl	TRPC6 activator 17 | HEK293 MPD ctr-2 inactive | HEK293 MPD ctr 2-2 inactive | TRPC4/MOR mod 100% | TRPC4/MOR inh 2 inactive | TRPC6 inh conf inactive | TRPC6 act confirm inactive
